# Measurements: paper PMC9884086 (Journal of Medicinal Chemistry, 2023)
# pEC50, pIC50: −log10 of the molar value.
# Columns and labels:
# [1] = molecular target: Human PDE10A2 (Homo sapiens, UniProt Q9Y233); test: PDE10A fluorescence polarization; assay type: biochemical
# [2] = tested on: other PDE enzyme families (PDE1–PDE11); test: PDE selectivity over the other PDE enzyme families; assay type: biochemical; conditions: tables 1 and 2; over other PDEs
# [3] = Passive permeability; assay type: in vitro ADME; conditions: not told
# [4] = molecular target: full length human PDE10A2 (Homo sapiens, UniProt Q9Y233); test: Surface plasmon resonance binding kinetics; conditions: SPR
# full length human PDE10A2, sequence (Q9Y233 715-1055): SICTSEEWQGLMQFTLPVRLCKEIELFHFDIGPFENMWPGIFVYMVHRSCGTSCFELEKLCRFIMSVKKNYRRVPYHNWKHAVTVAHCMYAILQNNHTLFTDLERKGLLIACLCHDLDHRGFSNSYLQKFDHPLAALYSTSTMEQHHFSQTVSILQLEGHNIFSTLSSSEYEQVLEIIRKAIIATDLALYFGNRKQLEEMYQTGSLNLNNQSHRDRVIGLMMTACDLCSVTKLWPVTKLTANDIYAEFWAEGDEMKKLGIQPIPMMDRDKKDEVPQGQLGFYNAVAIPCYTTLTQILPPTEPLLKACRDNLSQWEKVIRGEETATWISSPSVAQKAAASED
# [5] = molecular target: Iks (Homo sapiens, UniProt P51787); test: Ion channel profile, Iks; assay type: cell-based
# Iks, sequence (P51787 whole entry): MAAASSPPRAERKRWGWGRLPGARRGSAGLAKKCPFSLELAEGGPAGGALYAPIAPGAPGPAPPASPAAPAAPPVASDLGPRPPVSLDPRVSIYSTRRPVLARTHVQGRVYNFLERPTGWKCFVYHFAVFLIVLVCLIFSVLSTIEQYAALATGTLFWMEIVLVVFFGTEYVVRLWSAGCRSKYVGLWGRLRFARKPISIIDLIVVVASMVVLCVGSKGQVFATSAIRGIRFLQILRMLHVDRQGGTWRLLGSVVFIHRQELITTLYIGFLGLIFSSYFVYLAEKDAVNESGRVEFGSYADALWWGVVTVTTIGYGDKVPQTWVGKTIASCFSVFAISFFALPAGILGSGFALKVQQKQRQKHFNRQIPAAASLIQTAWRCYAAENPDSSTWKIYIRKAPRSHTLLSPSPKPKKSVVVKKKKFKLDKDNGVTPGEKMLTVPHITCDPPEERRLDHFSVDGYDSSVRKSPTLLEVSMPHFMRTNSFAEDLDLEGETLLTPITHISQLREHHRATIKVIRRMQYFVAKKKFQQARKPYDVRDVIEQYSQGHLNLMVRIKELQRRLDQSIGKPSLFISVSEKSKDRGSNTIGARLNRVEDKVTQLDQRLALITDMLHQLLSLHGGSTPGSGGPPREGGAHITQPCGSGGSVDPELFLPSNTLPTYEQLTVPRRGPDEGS
# [6] = tested on: 5-strain Ames test; test: Microbial mutagenesis assay; assay type: cell-based
# [7] = tested on: Chinese hamster ovary cells; test: Assay for chromosomal aberrations; assay type: cell-based
# [8] = molecular target: T1, PDE10A (Rattus norvegicus, UniProt Q9QYJ6); test: In vivo PDE10A enzyme occupancy in rat striatum with [3H]MK-8193; parameters: species or system Wistar–Hannover rats
# T1 sequence (Q9QYJ6 1-794): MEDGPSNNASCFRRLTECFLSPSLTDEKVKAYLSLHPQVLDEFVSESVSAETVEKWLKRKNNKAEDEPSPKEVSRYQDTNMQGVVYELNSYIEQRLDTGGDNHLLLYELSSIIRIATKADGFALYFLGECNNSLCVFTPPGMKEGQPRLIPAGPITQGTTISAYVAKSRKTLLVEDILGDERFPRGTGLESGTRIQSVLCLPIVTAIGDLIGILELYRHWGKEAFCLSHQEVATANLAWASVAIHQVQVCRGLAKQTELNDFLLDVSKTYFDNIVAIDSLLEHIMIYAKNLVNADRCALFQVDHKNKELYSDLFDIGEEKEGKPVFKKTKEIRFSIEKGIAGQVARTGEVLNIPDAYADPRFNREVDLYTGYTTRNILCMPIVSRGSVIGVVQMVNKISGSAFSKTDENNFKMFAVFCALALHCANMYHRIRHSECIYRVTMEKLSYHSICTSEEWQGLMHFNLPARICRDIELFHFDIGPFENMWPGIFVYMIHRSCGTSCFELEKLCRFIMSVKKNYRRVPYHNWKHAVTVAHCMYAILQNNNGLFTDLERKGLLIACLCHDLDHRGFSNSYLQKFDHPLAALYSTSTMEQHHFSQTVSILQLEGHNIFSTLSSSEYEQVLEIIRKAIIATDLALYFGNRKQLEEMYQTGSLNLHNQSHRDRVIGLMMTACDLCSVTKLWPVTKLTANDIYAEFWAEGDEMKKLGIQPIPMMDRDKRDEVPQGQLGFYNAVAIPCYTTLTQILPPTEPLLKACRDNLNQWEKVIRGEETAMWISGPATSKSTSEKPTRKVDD
# [9] = tested on: MK-801-induced locomotor activity in rats; test: MK-801-induced psychomotor; assay type: in vivo; conditions: MK-801 model, striatal occupancy derived from plasma exposures
# [10] = tested on: novel objection recognition in rats; test: Novel objection recognition assay; assay type: in vivo; conditions: for novel objection recognition: rats, vs vehicle, p <0.05
# How it was run: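 Rats dosed orally with test compound; donepezil 0.56 mg/kg as reference. Plasma was taken 1 h post dose at the end of the behavioral study (n = 4/group). Striatal PDE10A occupancy was derived from these end-of-study plasma exposures. Significance was tested against vehicle.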
# [11] = tested on: circulating levels of prolactin; test: Circulating prolactin in rats; assay type: in vivo; conditions: data not shown
# [12] = Weight gain in rats; assay type: in vivo; conditions: data not shown
# [13] = tested on: catalepsy in the rats; test: Catalepsy in rats; assay type: in vivo; conditions: compared with atypical antipsychotics, data not shown
# [14] = tested on: acute episode of schizophrenia; conditions: patients experiencing an acute episode of schizophrenia; cited from earlier work
# Human PDE10A2, sequence (Q9Y233 267-1055): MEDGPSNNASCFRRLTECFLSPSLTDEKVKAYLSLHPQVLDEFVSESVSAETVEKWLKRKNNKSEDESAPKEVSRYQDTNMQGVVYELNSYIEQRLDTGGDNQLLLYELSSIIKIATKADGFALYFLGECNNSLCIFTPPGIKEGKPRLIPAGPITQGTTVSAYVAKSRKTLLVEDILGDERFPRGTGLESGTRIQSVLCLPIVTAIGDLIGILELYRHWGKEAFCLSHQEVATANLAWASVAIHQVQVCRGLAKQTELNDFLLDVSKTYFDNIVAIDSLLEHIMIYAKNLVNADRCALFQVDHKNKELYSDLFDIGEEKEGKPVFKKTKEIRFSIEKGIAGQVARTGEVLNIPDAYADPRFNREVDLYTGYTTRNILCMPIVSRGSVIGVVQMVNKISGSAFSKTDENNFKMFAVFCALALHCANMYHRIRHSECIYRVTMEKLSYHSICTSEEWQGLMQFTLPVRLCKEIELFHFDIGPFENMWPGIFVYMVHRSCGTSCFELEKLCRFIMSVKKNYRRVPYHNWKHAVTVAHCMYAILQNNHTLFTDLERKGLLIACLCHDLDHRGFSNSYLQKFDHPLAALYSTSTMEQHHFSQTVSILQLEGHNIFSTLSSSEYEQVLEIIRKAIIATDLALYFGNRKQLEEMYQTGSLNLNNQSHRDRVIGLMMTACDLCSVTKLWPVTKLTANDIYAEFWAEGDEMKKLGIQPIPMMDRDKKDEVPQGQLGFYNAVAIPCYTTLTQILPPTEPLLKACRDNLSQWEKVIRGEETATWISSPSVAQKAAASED
smiles,measurement,setting,value
"Cc1ccc([C@H]2C[C@@H]2COc2cc(NCc3nnc(C)s3)nc(C)n2)nc1 [Compound 18, 2-Methyl-N-((5-methyl-1,3,4-thiadiazol-2-yl)methyl)-6-(((1S,2S)-2-(5-methylpyridin-2-yl)cyclopropyl)methoxy)pyrimidin-4-amine]",LBE (ligand binding efficiency),[1],0.54
same,LLE (ligand-lipophilicity efficiency),[1],7.8
same,PDE selectivity,[2],"> 500,000"
same,Papp,[3],35.4 to 42.6 ×10⁻⁶ cm/s
same,on-rate,[4],~8.0 × 10^7 M^–1·s^–1
same,reversibility of binding,[4],completely reversible
same,in vitro half-life on the enzyme,[4]; 25 °C,~6.7 min
same,pIC50,[5],< 4.52
same,microbial mutagenesis (5-strain Ames test),[6],negative
same,chromosomal aberrations in Chinese hamster ovary cells,[7],negative
same,pEC50,[8],7.28
same,maximal enzyme occupancy in the rat striatum,"[8]; PO, higher plasma concentrations",full enzyme occupancy
same,enzyme occupancy at which efficacy was observed (and above),[9],approximately 25%
same,enzyme occupancy at which significant effects were achieved (and above),"[10]; novel objection recognition, striatal occupancy derived from plasma exposures",approximately 29%
same,novel objection recognition,[10]; 0.16 and 0.25 mg/kg PO,efficacious
same,novel objection recognition,"[10]; 0.16 and 0.25 mg/kg PO, listed as MK-8189 (18)",significantly improved recognition
same,effect on circulating levels of prolactin,[11],lack of effect
same,weight gain,[12],reduced weight gain
same,therapeutic window between antipsychotic-like effects and catalepsy,[13],larger therapeutic window
same,"antipsychotic efficacy, initial proof of concept",[14],evidence for antipsychotic efficacy
Cc1c(Cl)nc(C2CC2)nc1Cl [Compound 1],LBE (ligand binding efficiency),[1],0.57
"COc1cc2c(cc1OC)C(=O)C(CC1CCN(Cc3ccccc3)CC1)C2 (stereo not shown) [donepezil, reference compound]",novel objection recognition,[10]; positive control 0.56 mg/kg,significantly improved recognition
